Experimental data reported in ChEMBL document CHEMBL5104204, “Synthesis and in vitro anticancer evaluation of novel flavonoid-based amide derivatives as regulators of the PI3K/AKT signal pathway for TNBC treatment” (RSC Med Chem, 2022).

How the values were obtained:
HCC1937 = experiment: Antitumor activity against human HCC1937 cells assessed as inhibit cell proliferation incubated for 72 hrs by CCK-8 assay; format: functional, cell-based; conditions: HCC1937, 72 h
Outline: (§1)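 CCK8 viability readout. Culture media: HCC1937, A549, HeLa and GTL-16 in RPMI 1640; MDA-MB-231, MCF-7 and HepG2 in high-glucose DMEM; all with 10% FBS and penicillin/streptomycin, 37 °C, 5% CO2. 4×10^3–6×10^3 cells/well, 24 h, then compounds in serum-free medium, 72 h at 37 °C. 10% CCK8, 2 h, OD 450/630 nm. Five wells per group; IC50 from inhibition rate; three independent experiments, mean ± SD.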

HeLa = experiment: Antitumor activity against human HeLa cells assessed as inhibit cell proliferation incubated for 72 hrs by CCK-8 assay; format: functional, cell-based; outline: as §1
MDA-MB-231 [1] = experiment: Inhibition of colony formation in human MDA-MB-231 cells assessed as decrease in number of colony forming cells at 1.76 uM incubated upto 72 hrs by crystal violet staining based assay; format: functional, cell-based; conditions: TDE = time-dependent effect
Outline: (§2)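 Colony formation, MDA-MB-231: 800 cells/well, three replicate wells per group, grown 5–7 days at 37 °C, 5% CO2 until 30–50-cell clusters formed. Drug then added for 24, 48 or 72 h. Washed with cold PBS, fixed in 4% paraformaldehyde 30 min, stained with 0.5% crystal violet, imaged, colonies counted; n = 3.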

MDA-MB-231 [2] = experiment: Inhibition of colony formation in human MDA-MB-231 cells assessed as decrease in size of colony forming cells at 0.44 to 3.52 uM incubated for 48 hrs by crystal violet staining based assay; format: functional, cell-based; conditions: dose 0.44-3.52 µM, DDE = dose-dependent effect; outline: as §2
MDA-MB-231 [3] = experiment: Induction of apoptosis in human MDA-MB-231 cells assessed as chromatin concentration and margination at 0.88 to 3.52 uM incubated for 48 hrs by Hoechst 33258 staining based fluorescence microscopic analysis; format: functional, cell-based; conditions: dose 0.88-3.52 µM, DDE = dose-dependent effect
Outline: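 MDA-MB-231 seeded at 2×10^5–3×10^5 per well and incubated overnight (37 °C, 5% CO2). Exposed to compound for 48 h. Fixed in methanol 30 min, then stained with Hoechst 33258 for 30 min at room temperature in the dark. Nuclear morphology scored by fluorescence microscopy; n = 3, mean ± SD.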

MDA-MB-231 [4] = experiment: Induction of cell cycle arrest in human MDA-MB-231 cells assessed as decrease in S phase at 0.88 to 3.52 uM incubated for 48 hrs by flow cytometry; format: functional, cell-based; conditions: dose 0.88-3.52 µM, DDE = dose-dependent effect
Outline: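 Cell cycle of MDA-MB-231 after 48 h exposure: trypsinised and washed in PBS, about 1×10^6 cells/mL. Fixed overnight in pre-cooled 70% ethanol at 4 °C, then resuspended in PBS and filtered through 200-mesh nylon. Flow cytometry with 488 nm excitation gave G0/G1, S and G2/M percentages; n = 3, mean ± SD.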

MDA-MB-231 [5] = experiment: Induction of apoptosis in human MDA-MB-231 cells assessed as necrotic cells at 1.76 uM incubated for 48 hrs AnnexinV/ propidium iodide staining based flow cytometry (Rvb= 0.54%); format: functional
MDA-MB-231 [6] = experiment: Induction of apoptosis in human MDA-MB-231 cells assessed as necrotic cells at 3.52 uM incubated for 48 hrs AnnexinV/ propidium iodide staining based flow cytometry (Rvb= 0.54%); format: functional
MDA-MB-231 [7] = experiment: Induction of apoptosis in human MDA-MB-231 cells assessed as necrotic cells at 7.04 uM incubated for 48 hrs AnnexinV/ propidium iodide staining based flow cytometry (Rvb= 0.54%); format: functional
MDA-MB-231 [8] = experiment: Induction of apoptosis in human MDA-MB-231 cells assessed as early apoptotic cells at 0.88 uM incubated for 48 hrs AnnexinV/ propidium iodide staining based flow cytometry (Rvb= 0.3%); format: functional
MDA-MB-231 [9] = experiment: Induction of apoptosis in human MDA-MB-231 cells assessed as early apoptotic cells at 1.76 uM incubated for 48 hrs AnnexinV/ propidium iodide staining based flow cytometry (Rvb= 0.3%); format: functional
MDA-MB-231 [10] = experiment: Induction of apoptosis in human MDA-MB-231 cells assessed as early apoptotic cells at 2.2 uM incubated for 48 hrs AnnexinV/ propidium iodide staining based flow cytometry (Rvb= 0.3%); format: functional
MDA-MB-231 [11] = experiment: Induction of apoptosis in human MDA-MB-231 cells assessed as early apoptotic cells at 7.04 uM incubated for 48 hrs AnnexinV/ propidium iodide staining based flow cytometry (Rvb= 0.3%); format: functional
MDA-MB-231 [12] = experiment: Induction of apoptosis in human MDA-MB-231 cells assessed as late apoptotic cells at 0.88 uM incubated for 48 hrs AnnexinV/ propidium iodide staining based flow cytometry (Rvb= 0.40%); format: functional
MDA-MB-231 [13] = experiment: Induction of apoptosis in human MDA-MB-231 cells assessed as late apoptotic cells at 1.76 uM incubated for 48 hrs AnnexinV/ propidium iodide staining based flow cytometry (Rvb= 0.40%); format: functional
MDA-MB-231 [14] = experiment: Induction of apoptosis in human MDA-MB-231 cells assessed as late apoptotic cells at 3.52 uM incubated for 48 hrs AnnexinV/ propidium iodide staining based flow cytometry (Rvb= 0.40%); format: functional
MDA-MB-231 [15] = experiment: Induction of apoptosis in human MDA-MB-231 cells assessed as late apoptotic cells at 7.04 uM incubated for 48 hrs AnnexinV/ propidium iodide staining based flow cytometry (Rvb= 0.40%); format: functional
MDA-MB-231 [16] = experiment: Induction of apoptosis in human MDA-MB-231 cells assessed as viable cells at 2.2 uM incubated for 48 hrs AnnexinV/ propidium iodide staining based flow cytometry (Rvb= 99.02%); format: functional; conditions: read-out: Activity
MDA-MB-231 [17] = experiment: Inhibition of PI3K/AKT signalling pathway in human MDA-MB-231 cells assessed as upregulation of PTEN expression at 1 to 10 uM incubated for 48 hrs by western blot analysis; format: cell-based; conditions: dose 1-10 µM, DDE = dose-dependent effect
Outline: (§3)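 MDA-MB-231 treated at 1, 5 and 10 μM at 37 °C, then lysed in RIPA/PMSF for 30 min at 0 °C and cleared at 14 000 × g, 4 °C. Protein quantified by BCA; 40 μg resolved by SDS-PAGE and transferred to PVDF. Blocked in 5% skim milk, primary antibody overnight at 4 °C, secondary 2 h at room temperature, chemiluminescent imaging.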

MDA-MB-231 [18] = experiment: Induction of apoptosis in human MDA-MB-231 cells assessed as downregulation of Bcl-2 expression at 1 to 10 uM incubated for 48 hrs by western blot analysis; format: functional, cell-based; conditions: dose 1-10 µM, DDE = dose-dependent effect; outline: as §3
MDA-MB-231 [19] = experiment: Induction of apoptosis in human MDA-MB-231 cells assessed as upregulation of Bax expression at 1 to 10 uM incubated for 48 hrs by western blot analysis; format: functional, cell-based; conditions: dose 1-10 µM, DDE = dose-dependent effect
MDA-MB-231 [20] = experiment: Induction of apoptosis in human MDA-MB-231 cells assessed as upregulation of Caspase-3 expression at 1 to 10 uM incubated for 48 hrs by western blot analysis; format: functional, cell-based; conditions: dose 1-10 µM, DDE = dose-dependent effect

For O=C(Nc1cccc(-c2oc3cc(-c4ccc(F)cc4)ccc3c(=O)c2O)c1)c1ccc(Cl)nc1, the IC50 (HCC1937) was 7.55 µM, the IC50 (HeLa) was 4.08 µM and the inhibition (MDA-MB-231 [1]) was “Tde”. For the same molecule, the inhibition (MDA-MB-231 [2]) was “Dde”, the Activity (MDA-MB-231 [3]) was “Dde” and the Activity (MDA-MB-231 [4]) was “Dde”. The Activity (MDA-MB-231 [5]) was 0.86%, the Activity (MDA-MB-231 [6]) was 2.1% and the Activity (MDA-MB-231 [7]) was 1.92%. For the same molecule, the Activity (MDA-MB-231 [8]) was 1.48%, the Activity (MDA-MB-231 [9]) was 3.88% and the Activity (MDA-MB-231 [10]) was 7.49%. It also gave an Activity (MDA-MB-231 [11]) of 23.85%, an Activity (MDA-MB-231 [12]) of 23.54% and an Activity (MDA-MB-231 [13]) of 49.45%. For the same molecule, the Activity (MDA-MB-231 [14]) was 14.4%, the Activity (MDA-MB-231 [15]) was 68.54% and the viability at 2.2 µM (MDA-MB-231 [16]) was 29.8%. The inhibition (MDA-MB-231 [17]) was “Dde”, the Activity (MDA-MB-231 [18]) was “Dde” and the Activity (MDA-MB-231 [19]) was “Dde”. For the same molecule, the Activity (MDA-MB-231 [20]) was “Dde”.
